Only some compounds are listed: those with a hit (about 1.9% of all), similar ones and a draw of the others.
LMPTP inh: LMPTP (human) inhibition; P24666; recombinant LMPTP-A, OMFP fluorogenic substrate, fluorescence intensity; inhibition, % at 20 µM; 0.22% of 360,000 active; AID 651560;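 active means compounds that cut the enzyme signal by at least half of the control window in the single-dose screen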;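 further: plate controls were DMSO wells with enzyme plus substrate for no effect and substrate without enzyme for full effect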
Target sequence (P24666 whole entry, looked up): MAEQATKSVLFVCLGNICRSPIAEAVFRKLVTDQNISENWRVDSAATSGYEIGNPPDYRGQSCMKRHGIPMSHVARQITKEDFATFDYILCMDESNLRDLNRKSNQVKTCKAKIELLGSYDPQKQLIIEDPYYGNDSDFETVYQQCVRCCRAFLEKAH
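material = LMPTP-A | quantity = 0.625 nM enzyme | reagent = OMFP substrate, 400 µM final | buffer or medium = Bis-Tris pH 6.0, DTT, detergent | detection = endpoint fluorescence intensity from OMFP dephosphorylation | dosing = single 20 µM dose | read-out basis = % inhibition relative to no-enzyme and uninhibited control wells | control set = no-enzyme and uninhibited controls | timing = 50 min at room temperature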
Scp-1 inhibitor: inhibitors of human Scp-1 phosphatase. inhibition, % at 20 µM. Recombinant Scp1, phosphopeptide, malachite green phosphate absorbance. AID 493091. 0.88% of 340,000 active;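 active means inhibition above about 50% at 20 µM, limit read from the data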;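 further: plate controls were DMSO wells with enzyme for no effect and wells lacking enzyme for full effect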
Target sequence (Q9GZU7 76-261 limits assumed): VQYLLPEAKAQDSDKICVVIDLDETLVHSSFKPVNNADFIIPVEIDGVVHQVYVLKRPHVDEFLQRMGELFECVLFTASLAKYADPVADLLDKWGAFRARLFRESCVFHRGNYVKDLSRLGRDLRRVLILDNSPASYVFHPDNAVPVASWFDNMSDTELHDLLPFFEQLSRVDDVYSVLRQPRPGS
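Times: enzyme reaction 45 min at room temperature, colour 5 min, stabilisation 30 min. Material: SCP-1 catalytic fragment, aa 76-261. Medium: Acidic Tris acetate buffer with magnesium and detergent. Signal: colorimetric free-phosphate detection, absorbance 630 nm. Read-out basis: % inhibition of SCP-1 phosphate liberation. Reagent: Phosphorylated 17-residue peptide substrate.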
STEP inh: STEP (human) phosphatase inhibition; P54829; recombinant STEP, OMFP fluorogenic substrate, fluorescence; inhibition, % at 20 µM; 0.25% of 360,000 active; AID 588621;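 active means inhibition at 20 µM, scaled per plate between control wells, above about 37%, limit read from the data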;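 further: 0% = DMSO with enzyme and substrate and 100% = substrate only without enzyme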
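Material: STEP (striatal-enriched tyrosine phosphatase) enzyme, cell-free | Medium: 50 mM Bis-Tris pH 6.0 with 2.5 mM DTT and 0.005% Tween 20 | Read-out: Percent inhibition scaled to no-enzyme and uninhibited-enzyme controls, plate-pattern corrected | Signal: Fluorescence read at 480 nm ex / 540 nm em | Times: 20 min reaction, room temperature, in the dark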
FAS TE block: FAS thioesterase (human) inhibition | inhibition, % at 15 µM | P49327 | recombinant FAS-TE, OMFH fluorogenic substrate, fluorescence endpoint | 0.67% of 360,000 active;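 active means compounds whose normalised, plate-corrected inhibition of enzyme fluorescence in the single-dose primary screen is 50% or more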;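 further: 0% = DMSO with enzyme and 100% = substrate without enzyme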
SUMO1-SIM PPI: SUMO1-SIM interaction modulation. P63165. SUMO1 binding to a labelled peptide, TR-FRET, 1 h. inhibition, % at 20 µM. 0.33% of 360,000 active. AID 602429; in the data active means inhibition above about 37%
Target sequence (P63165 whole entry, looked up): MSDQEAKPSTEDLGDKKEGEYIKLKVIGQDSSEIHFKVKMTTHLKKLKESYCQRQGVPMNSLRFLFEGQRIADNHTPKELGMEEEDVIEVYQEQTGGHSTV
Scp-1 conf: confirmation of human Scp-1 phosphatase inhibitors; shares compounds with Scp-1 inhibitor; recombinant SCP-1 catalytic domain, phosphate release, malachite green absorbance; inhibition, % at 20 µM; 61% of 2,500 active;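 further: plate controls were DMSO with enzyme for no effect and buffer wells lacking enzyme for full effect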
Scp-1 MG ctr: colorimetric interference in Scp-1 counter-screen; 2,500 tested, under 10 active; Colorimetric interference counterscreen, malachite green absorbance 630 nm; AID 540313; shares compounds with Scp-1 inhibitor; apparent inhibition (interference), % at 20 µM;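 further: compounds added after enzyme reaction finished so only phosphate colour detection is probed; plate controls were DMSO wells with completed Scp-1 reaction for no effect and substrate wells lacking enzyme for full effect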
Scp1 DSF: validation of human Scp-1 inhibitors by thermal shift binding. shares compounds with Scp-1 inhibitor. Recombinant SCP1, Sypro Orange thermal shift Tm. thermal shift relative to vanadate control, % at 40 µM. 25% of 1,500 active. AID 540329;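 active means substances whose mean melting-temperature shift, as a percentage of the reference inhibitor's shift, reaches about 5.3%, limit read from the data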;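 further: 0% = Tm of DMSO wells and 100% = Tm with sodium orthovanadate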
Starred values were filed as active, the others as inactive; . = not tested or not shown.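 How the source made its calls, unless noted: active means inhibition of at least 30% at 20 µM; inactive means the rest.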

SMILES | LMPTP inh | Scp-1 inhibitor | STEP inh | FAS TE block | SUMO1-SIM PPI | Scp-1 conf | Scp-1 MG ctr | Scp1 DSF
CC1=NN(c2cccc([N+](=O)[O-])c2)C(=O)C1 | 2 | -6 | 1 | 3 | 0 | . | . | .
CCC(CC)NC(=O)CCCSc1nc2ccccc2[nH]1 | 0 | 0 | -2 | 0 | 0 | . | . | .
Cc1ccc(C)c(C(Nc2ccccc2)c2ccc3ccc(C)nc3c2O)c1 (configuration not stated) | 2 | . | . | . | -3 | . | . | .
O=C(CCCc1nc(-c2ccccc2)no1)NCc1cccnc1 | 1 | 70* | 3 | -8 | 0 | 7 | -11 | .
O=C(Cn1nc(-c2ccccc2)c2ccccc2c1=O)Nc1ccc(O)cc1 | 2 | -7 | -1 | -3 | 2 | . | . | .
COc1ccccc1-c1nnc2sc(-c3cnccn3)nn12 | 3 | 70* | 2 | 10 | -7 | 56* | -11 | 5.8*
Cn1nc(-c2ccccc2)cc1NC(=O)[C@@H]1O[C@H](CO)[C@H](O)[C@H](O)[C@H]1O | 3 | . | -1 | -8 | 1 | . | . | .
COc1cccc(Cn2c(C(C)n3c(-c4cnccn4)nc4ccccc43)nc3ccccc32)c1 (configuration not stated) | 0 | . | . | . | -9 | . | . | .
COc1ccccc1-c1nnc2sc(-c3ccc(N(C)C)cc3)nn12 | 0 | -3 | 3 | 4 | -10 | . | . | .
C/C(=N\NC(=O)c1ccccc1O)c1ccc(NC(=O)c2ccccc2)cc1 | 11 | 67* | 36 | -4 | -7 | 69* | -8 | 3
Cc1ccc(Cl)cc1NC(=S)N(CCCN1CCN(C)CC1)Cc1cccs1 | 0 | -1 | -1 | 5 | -2 | . | . | .
O=C(CSc1nc2[nH]ncc2c(=O)[nH]1)Nc1ccccc1C(F)(F)F | 0 | 51* | -3 | -4 | 1 | -7 | -8 | .
CCSc1nnc(NC(=O)CSc2sc3c(O)cc(=O)[nH]c3c2C#N)s1 | 62* | 77* | 30 | 0 | 36 | 49* | -13 | 13*
Cc1ccc(NC(=O)c2cc(-c3ccc(C)c(C)c3O)n[nH]2)cc1C | 20 | 99* | 12 | -2 | 14 | 67* | -5 | 7.5*
O=C(O)c1cc(-c2cc3ccccc3o2)nn1-c1ccccc1 | 0 | -3 | 9 | 1 | 0 | . | . | .
Cc1cc(/C=C(\C#N)C(=O)Nc2ccccc2)c(C)n1-c1ccc(C(=O)O)cc1 | 0 | -6 | 4 | -7 | -19 | . | . | .
CCOC(=O)N1CCN(C(=O)CSc2ncnc3ccccc23)CC1 | -1 | 54* | -3 | -10 | -3 | -27 | -18 | .
O=C1CC(=O)N2N=C(c3ccc([N+](=O)[O-])cc3)SC2=N1 | 7 | 69* | 3 | 13 | 5 | 68* | -6 | 6.2*
CC(=O)Nc1ccc(NC(=O)c2ccc(OCc3c(C)noc3C)cc2)cc1 | 0 | 59* | -3 | 0 | -1 | -13 | -18 | .
Cc1ccc(NC(=O)COC(=O)CCCC2=NS(=O)(=O)c3ccccc3N2)cc1C | -1 | 3 | -1 | 1 | -4 | . | . | .
N#CC1(NC(=O)COc2ccccc2[N+](=O)[O-])CCCCC1 | -2 | 52* | -2 | -2 | -4 | 73* | -22 | -7
C[n+]1cccc(C(=O)NNC(=O)C23CC4CC(CC(C4)C2)C3)c1 | 0 | 102* | -1 | -4 | 1 | 13 | -15 | .
CN(Cc1ccccc1)C(=O)c1oc(=O)c2ccccc2c1-c1ccccc1 | 1 | -8 | 1 | 39 | -2 | . | . | .
COC(=O)[C@H](CC(C)C)NC(=O)NCCC1=CCCCC1 | 0 | 85* | 0 | 5 | 11 | -11 | -11 | .
O=C(CCN1C(=O)/C(=C/c2ccc3c(c2)OCO3)SC1=S)Nc1cccc(C(=O)O)c1 | 3 | 69* | 7 | 1 | 0 | 78* | -9 | 11*
SMILES | LMPTP inh | Scp-1 inhibitor | STEP inh | FAS TE block | SUMO1-SIM PPI | Scp-1 conf | Scp-1 MG ctr | Scp1 DSF
CCOC(=O)c1ccc2c(c1)N(CC)C(=O)c1ccccc1S2 | 1 | 83* | 0 | 3 | 6 | 13 | -9 | .
CC1CC(O)C2C3(C)CCCC2(COC3=O)C12CCC1(CCOC1=O)O2 (configuration not stated) | -2 | . | 0 | -8 | 1 | . | . | .
COc1ccc(CCN2C(=O)CCC2(C)c2nnnn2-c2ccc3c(c2)OCCO3)cc1OC (configuration not stated) | -2 | . | . | -4 | 2 | . | . | .
CCN(CC)C(CNC(=O)CSc1nnnn1-c1c(C)cccc1C)c1ccco1 (configuration not stated) | 1 | -1 | 0 | -4 | 2 | . | . | .
O=C(Nc1cccc(C(F)(F)F)c1)c1csc([C@H]2C[C@H](O)[C@@H](CO)O2)n1 | 0 | . | -3 | -8 | -2 | . | . | .
NC1=NC[C@H](Cc2ccccc2)N1CCCCC1CCCCC1 | 0 | 14 | 3 | -147 | -51 | . | . | .
Cc1ccccc1N=C1NC(=O)/C(=C/c2cccn2-c2cccc(C(=O)O)c2)S1 | . | 66* | . | . | . | 65* | -7 | 4
O=C(Cc1ccc(-n2c(=O)c3ccccc3n(Cc3ccccc3F)c2=O)cc1)NCC1CCCO1 (configuration not stated) | 2 | 3 | 0 | -11 | 2 | . | . | .
Cn1ccsc1=NC(=O)c1ccc(Cl)c([N+](=O)[O-])c1 | 48 | 54* | 27 | 4 | 5 | 11 | -19 | .
CN(Cc1ccccc1)C(=O)c1csc([C@@H]2C[C@H](O)[C@@H](CO)O2)n1 | 3 | . | 5 | -15 | 2 | . | . | .
CC(C)(C)c1ccc(NC(=O)c2cc(C3CCCN(C(=O)CCc4ccccc4)C3)on2)cc1 (configuration not stated) | 4 | . | 2 | 8 | -2 | . | . | .
COc1ccc(C(=O)Nc2cnc3sc(C)nn3c2=O)cc1 | -2 | 51* | -1 | 2 | 4 | -17 | -19 | .
Cc1cc(N=NC(=O)c2ccccc2O)c2ccccc2c1O | 29 | 95* | 97* | -3 | 1 | 79* | -11 | 12*
Cc1ccc2c(nc3s/c(=C/c4cccs4)c(=O)n32)c1C | 2 | 22 | 2 | -7 | -2 | . | . | .

Bioassay records: PubChem BioAssay, Sanford-Burnham Center for Chemical Genomics
